Measurements published in ChEMBL document CHEMBL1125735, “trans-hexahydroindolo[4,3-ab]phenanthridines ("benzergolines"), the first structural class of potent and selective dopamine D1 receptor agonists lacking a catechol group” (1991).

Columns and labels:
Bos taurus = species on record: Bos taurus; assay: Percent of maximal effect of 125 uM Dopamine in the adenylate cyclase assay.; format: functional
Procedure, shortened: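 Dopamine-sensitive adenylate cyclase assay run on bovine retina tissue.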

[1] = test system: Dopamine D1 receptor (Bos taurus); assay: Compound was evaluated for its potency to Dopamine D1 stimulating effect in the adenylate cyclase assay.
[2] = molecular target: D(2) dopamine receptor (Rattus norvegicus) (UniProt P61169); conditions: 1 uM
[3] = molecular target: D(2) dopamine receptor (Rattus norvegicus) (UniProt P61169); assay: Compound was evaluated for its potency to inhibit electrically evoked acetylcholine (ACh) release as a model for Dopamine D2 receptor activation.; format: functional
Procedure, shortened: (§1)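 Electrically evoked acetylcholine release measured in rat striatal slices.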

[4] = molecular target: D(2) dopamine receptor (Rattus norvegicus) (UniProt P61169); assay: Percent of maximal inhibition by change of S2/S1 versus control at 1 uM for the acetylcholine (ACh) release as a model for Dopamine D2 receptor activation.; format: functional; design: scale not given: the % may be the effect or the level left; procedure, shortened: as §1
[5] = molecular target: D(2) dopamine receptor (Rattus norvegicus) (UniProt P61169); assay: Percent of maximal inhibition by change of S2/S1 versus control at 1 uM for the cetylcholine (ACh) release as a model for Dopamine D2 receptor activation.; format: functional; design: scale not given: the % may be the effect or the level left; procedure, shortened: as §1

Sequence of D(2) dopamine receptor (Rattus norvegicus) (P61169 whole entry): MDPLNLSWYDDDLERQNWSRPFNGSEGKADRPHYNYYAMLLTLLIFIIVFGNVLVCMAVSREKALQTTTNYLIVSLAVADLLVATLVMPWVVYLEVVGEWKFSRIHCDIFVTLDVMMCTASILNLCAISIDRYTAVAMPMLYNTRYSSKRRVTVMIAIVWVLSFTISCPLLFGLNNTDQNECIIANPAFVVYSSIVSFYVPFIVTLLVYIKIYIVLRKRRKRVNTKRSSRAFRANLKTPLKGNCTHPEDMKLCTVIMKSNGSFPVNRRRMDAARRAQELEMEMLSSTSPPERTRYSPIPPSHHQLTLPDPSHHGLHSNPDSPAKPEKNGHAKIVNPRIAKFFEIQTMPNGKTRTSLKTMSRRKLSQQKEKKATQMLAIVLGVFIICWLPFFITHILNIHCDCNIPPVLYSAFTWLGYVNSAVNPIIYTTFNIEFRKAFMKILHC

SMILES	Relative activity (Bos taurus)	pD2 [1]	Control [2]	pD2 [3]	Control [4]	Control [5]
CN1CCc2cccc3c2[C@H]1Cc1ccc(O)c(O)c1-3 [APOMORPHINE]	38%	6.2	85%	7.5		
CCCN1Cc2ccccc2[C@H]2c3cccc4[nH]cc(c34)C[C@H]21	55%	5.7			0%	
CN1CCC[C@H]2c3cccc4[nH]cc(c34)C[C@H]21	24%	5.2		7.5		30%
CCCCN1Cc2ccccc2[C@H]2c3cccc4[nH]cc(c34)C[C@H]21	0%					0%
c1ccc2c(c1)CN[C@@H]1Cc3c[nH]c4cccc(c34)[C@H]21	82%	6.3			0%	
CN1Cc2ccccc2[C@H]2c3cccc4c3C(CN4)C[C@H]21 (stereo not given in full)	0%					0%
CCN1Cc2ccccc2[C@H]2c3cccc4[nH]cc(c34)C[C@H]21	72%	6			0%	
Oc1ccc([C@@H]2CNCc3ccccc32)cc1O	86%	6				0%
Oc1cc2c(cc1O)C(c1ccccc1)CNCC2 (stereo not given) [SKF-38393]	58%	6.6				0%
CN1Cc2ccccc2[C@H]2c3cccc4[nH]cc(c34)C[C@H]21	57%	6.1			0%	
